Consider seven compounds from publication PMC3769689 (Journal of medicinal chemistry, 2013).

The target of series [1] is T1, mGlu3 (Rattus norvegicus, UniProt P31422). Put plainly: mGlu3 calcium mobilization assay. The format is cell-based. A general note: Calcium assays in cells follow changes in intracellular calcium, usually with a dye or a luminescent sensor.
Another series is described as follows: rat microsomal clearance. The class given is in vitro ADME. Particulars: for Rat CLHEP: predicted hepatic clearance in vitro; for Rat CLHEP / CLint scaled at 1 µM: rat; for CLint scaled at 1 µM: microsomes.
Another series is described as follows: rat IV PK. The format is in vivo. The note with it: plasma.
Series [2] has as its target T1, mGlu3. Particulars: cited from earlier work.
For another series, the target named is mGlu1 (Homo sapiens, UniProt Q13255). Put plainly: mGluR selectivity, mGlu1. The format is cell-based.
Chain of mGlu1 (Q13255 19-1194): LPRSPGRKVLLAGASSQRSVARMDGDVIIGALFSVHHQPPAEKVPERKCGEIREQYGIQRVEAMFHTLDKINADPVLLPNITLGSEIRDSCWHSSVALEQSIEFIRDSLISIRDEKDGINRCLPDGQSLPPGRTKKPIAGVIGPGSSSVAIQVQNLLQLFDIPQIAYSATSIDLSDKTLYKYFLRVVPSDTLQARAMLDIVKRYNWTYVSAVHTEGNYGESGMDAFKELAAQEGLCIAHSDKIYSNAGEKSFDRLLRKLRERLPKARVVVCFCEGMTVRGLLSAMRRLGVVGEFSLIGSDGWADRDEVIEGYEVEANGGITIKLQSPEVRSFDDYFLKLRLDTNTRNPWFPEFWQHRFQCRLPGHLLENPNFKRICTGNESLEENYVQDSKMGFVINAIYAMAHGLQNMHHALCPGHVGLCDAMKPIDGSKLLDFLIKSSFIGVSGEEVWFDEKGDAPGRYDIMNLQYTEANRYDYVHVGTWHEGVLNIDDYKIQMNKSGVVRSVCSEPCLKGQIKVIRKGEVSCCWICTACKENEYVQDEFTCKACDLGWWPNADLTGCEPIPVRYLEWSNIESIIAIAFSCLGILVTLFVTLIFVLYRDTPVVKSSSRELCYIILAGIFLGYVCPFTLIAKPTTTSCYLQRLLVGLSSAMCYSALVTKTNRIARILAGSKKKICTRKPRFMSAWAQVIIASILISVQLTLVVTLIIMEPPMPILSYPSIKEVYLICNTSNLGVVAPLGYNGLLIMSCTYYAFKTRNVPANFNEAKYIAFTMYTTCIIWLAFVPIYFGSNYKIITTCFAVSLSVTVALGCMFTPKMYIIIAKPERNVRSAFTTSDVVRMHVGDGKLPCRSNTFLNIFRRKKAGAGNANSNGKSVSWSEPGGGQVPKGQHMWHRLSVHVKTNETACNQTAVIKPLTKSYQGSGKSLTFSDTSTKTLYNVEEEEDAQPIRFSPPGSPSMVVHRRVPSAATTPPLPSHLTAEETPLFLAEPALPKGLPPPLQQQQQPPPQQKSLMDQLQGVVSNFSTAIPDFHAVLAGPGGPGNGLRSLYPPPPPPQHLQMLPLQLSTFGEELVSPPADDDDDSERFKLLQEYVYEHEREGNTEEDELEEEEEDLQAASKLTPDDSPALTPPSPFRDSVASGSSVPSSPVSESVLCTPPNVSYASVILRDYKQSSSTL
The target in another series is mGlu4 (Homo sapiens, UniProt Q14833). Nature of the series: mGluR selectivity, mGlu4. The format is cell-based.
Chain of mGlu4 (Q14833 33-912): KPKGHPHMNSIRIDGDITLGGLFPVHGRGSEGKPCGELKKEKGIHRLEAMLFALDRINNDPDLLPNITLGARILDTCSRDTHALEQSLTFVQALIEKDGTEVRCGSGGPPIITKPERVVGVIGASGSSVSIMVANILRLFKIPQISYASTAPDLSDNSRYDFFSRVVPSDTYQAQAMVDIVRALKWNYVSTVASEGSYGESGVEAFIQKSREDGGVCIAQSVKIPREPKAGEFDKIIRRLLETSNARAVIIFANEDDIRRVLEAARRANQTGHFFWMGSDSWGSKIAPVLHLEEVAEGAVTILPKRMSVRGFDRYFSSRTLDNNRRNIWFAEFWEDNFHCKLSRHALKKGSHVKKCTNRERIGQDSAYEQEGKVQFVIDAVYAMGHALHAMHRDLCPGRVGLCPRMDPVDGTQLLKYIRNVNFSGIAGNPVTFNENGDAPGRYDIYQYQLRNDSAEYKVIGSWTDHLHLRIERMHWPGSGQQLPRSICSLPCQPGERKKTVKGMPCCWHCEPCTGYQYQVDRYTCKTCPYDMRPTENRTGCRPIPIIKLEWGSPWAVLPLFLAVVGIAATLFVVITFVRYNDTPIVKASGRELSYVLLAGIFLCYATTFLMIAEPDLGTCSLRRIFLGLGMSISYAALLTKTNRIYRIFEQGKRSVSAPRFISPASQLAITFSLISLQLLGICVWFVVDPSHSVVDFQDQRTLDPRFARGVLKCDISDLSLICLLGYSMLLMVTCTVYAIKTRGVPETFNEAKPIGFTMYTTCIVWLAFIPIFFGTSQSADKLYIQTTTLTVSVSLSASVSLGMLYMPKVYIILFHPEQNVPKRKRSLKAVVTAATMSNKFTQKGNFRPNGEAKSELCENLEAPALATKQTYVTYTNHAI
Another series deals with mGlu5 (Homo sapiens, UniProt P41594). Put plainly: mGluR selectivity, mGlu5. The class given is cell-based.
Another series addresses mGlu6 (Homo sapiens, UniProt O15303). Put plainly: mGluR selectivity, mGlu6. The format is cell-based.
The target of the next series is mGlu7 (Homo sapiens, UniProt Q14831). Put plainly: mGluR selectivity, mGlu7. The class given is cell-based.
The target of another series is mGlu8 (Homo sapiens, UniProt O00222). Nature of the series: mGluR selectivity, mGlu8. The class given is cell-based.
Series [3] concerns the target T1, mGlu3. Nature of the series: progressive fold shift assay with glutamate. The format is cell-based.
The target of series [4] is T1, mGlu3. Put plainly: probe dependence, glutamate vs LY379268. The format is cell-based. The note with it: glutamate vs LY379268 as agonist.
Series [5] can be described thus: human microsomal clearance. The format is in vitro ADME.
A further series has as its target DAT (Homo sapiens, UniProt Q01959). Nature of the series: functional activity at DAT.
The target of another series is 5-HT2B (Homo sapiens, UniProt P41595). Nature of the series: functional activity at 5-HT2B.
Chain of 5-HT2B (P41595 whole entry): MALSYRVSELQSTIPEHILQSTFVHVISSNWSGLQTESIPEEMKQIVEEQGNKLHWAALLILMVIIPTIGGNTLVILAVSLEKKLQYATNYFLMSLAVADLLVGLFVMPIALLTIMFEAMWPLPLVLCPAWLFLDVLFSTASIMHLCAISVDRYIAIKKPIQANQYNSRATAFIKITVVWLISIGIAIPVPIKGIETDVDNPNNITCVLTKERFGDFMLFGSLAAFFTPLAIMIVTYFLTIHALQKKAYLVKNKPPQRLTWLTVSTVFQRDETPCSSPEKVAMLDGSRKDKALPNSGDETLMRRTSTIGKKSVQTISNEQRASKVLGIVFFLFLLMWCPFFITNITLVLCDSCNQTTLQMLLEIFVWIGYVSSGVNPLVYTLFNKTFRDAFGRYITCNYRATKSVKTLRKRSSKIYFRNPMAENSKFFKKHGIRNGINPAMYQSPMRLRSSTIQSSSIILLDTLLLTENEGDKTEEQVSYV
Series [6] is described as follows: mouse tissue distribution study. The format is in vivo. Particulars: cassette, IP. The gist of the method:
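Mice received the test compounds together as a cassette by intraperitoneal injection. Plasma and brain tissue were then analysed by LC/MS/MS to measure compound exposure in each and derive the brain-to-plasma ratio.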

The next series can be described thus: in vivo rat PK. The note with it: 10 mg/kg.
Series [7] in a line: metabolite identification. The class given is in vitro ADME.

Entries after “also recorded” stand apart in the source; their conditions may differ.

T1 sequence (P31422 23-879): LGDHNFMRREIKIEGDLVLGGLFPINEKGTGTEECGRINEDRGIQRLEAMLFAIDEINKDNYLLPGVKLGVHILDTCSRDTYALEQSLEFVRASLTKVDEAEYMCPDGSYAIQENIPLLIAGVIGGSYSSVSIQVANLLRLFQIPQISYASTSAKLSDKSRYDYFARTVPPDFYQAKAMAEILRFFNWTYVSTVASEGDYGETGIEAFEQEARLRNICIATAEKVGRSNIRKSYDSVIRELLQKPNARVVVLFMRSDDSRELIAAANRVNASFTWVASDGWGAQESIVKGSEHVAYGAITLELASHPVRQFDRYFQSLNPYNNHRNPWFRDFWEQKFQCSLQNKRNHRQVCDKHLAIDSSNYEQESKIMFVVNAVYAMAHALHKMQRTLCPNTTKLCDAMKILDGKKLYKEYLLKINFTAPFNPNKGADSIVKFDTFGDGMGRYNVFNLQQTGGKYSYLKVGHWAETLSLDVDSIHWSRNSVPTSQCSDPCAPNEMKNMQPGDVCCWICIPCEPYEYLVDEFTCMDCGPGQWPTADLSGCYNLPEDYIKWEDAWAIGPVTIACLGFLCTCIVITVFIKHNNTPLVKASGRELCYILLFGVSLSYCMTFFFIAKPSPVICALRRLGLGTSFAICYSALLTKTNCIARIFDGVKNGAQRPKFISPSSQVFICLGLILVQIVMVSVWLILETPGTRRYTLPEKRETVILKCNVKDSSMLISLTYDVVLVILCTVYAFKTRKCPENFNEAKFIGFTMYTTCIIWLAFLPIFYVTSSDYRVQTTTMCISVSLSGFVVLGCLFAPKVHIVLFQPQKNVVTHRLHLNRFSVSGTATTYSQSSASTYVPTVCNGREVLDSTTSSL
Chain of DAT (Q01959 whole entry): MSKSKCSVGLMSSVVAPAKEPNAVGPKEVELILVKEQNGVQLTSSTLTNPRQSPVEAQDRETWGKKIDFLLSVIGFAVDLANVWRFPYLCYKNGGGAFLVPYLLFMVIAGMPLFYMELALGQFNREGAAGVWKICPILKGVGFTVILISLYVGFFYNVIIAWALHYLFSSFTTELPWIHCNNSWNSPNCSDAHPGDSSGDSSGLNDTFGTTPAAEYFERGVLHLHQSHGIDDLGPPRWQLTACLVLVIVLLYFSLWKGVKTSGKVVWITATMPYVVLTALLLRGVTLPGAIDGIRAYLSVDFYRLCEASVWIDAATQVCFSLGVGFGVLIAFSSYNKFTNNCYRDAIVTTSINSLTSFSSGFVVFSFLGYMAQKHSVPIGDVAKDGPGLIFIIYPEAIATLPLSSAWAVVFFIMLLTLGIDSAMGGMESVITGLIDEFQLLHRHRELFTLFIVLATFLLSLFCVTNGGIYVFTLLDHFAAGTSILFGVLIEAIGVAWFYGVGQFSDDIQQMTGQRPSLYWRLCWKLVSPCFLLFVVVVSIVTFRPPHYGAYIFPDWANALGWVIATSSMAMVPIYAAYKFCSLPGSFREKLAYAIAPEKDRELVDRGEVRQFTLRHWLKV
Chain of mGlu6 (O15303 25-877): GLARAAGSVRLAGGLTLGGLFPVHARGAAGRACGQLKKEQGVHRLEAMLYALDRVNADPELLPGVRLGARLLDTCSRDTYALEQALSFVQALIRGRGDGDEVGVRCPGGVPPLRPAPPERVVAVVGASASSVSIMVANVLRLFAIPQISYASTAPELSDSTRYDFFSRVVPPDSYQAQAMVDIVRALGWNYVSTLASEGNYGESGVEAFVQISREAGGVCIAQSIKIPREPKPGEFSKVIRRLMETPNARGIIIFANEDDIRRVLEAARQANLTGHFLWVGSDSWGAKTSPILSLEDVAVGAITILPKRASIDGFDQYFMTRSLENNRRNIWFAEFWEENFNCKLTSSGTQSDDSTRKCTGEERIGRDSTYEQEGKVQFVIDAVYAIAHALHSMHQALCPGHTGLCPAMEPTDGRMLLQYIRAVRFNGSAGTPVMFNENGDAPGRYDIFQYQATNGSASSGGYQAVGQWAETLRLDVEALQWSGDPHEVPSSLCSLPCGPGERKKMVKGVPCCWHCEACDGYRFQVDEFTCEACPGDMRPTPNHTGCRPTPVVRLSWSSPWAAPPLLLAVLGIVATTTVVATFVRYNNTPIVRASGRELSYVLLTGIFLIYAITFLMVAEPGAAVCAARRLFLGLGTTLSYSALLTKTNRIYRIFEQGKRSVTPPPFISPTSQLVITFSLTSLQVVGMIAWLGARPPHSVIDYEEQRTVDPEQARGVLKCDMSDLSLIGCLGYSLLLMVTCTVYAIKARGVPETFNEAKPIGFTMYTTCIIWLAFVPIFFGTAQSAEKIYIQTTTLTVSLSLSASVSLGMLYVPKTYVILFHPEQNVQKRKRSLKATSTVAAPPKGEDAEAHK

As for `COc1ccc(C#Cc2ccc(C(=O)N3CCCC(OC)C3)cc2)cc1` (centres unmarked) [8b], the “mGlu3 NAM activity (in words)” value at mGlu3 [1] is recorded as “lost”.

By CLint scaled is commonly meant the rate of metabolic loss divided by the concentration. The Vd is the apparent volume that relates the amount in the body to the concentration in plasma or blood. One may read the clearance as the volume of plasma or blood freed of the substance per unit of time. Take `COc1ccc(C#Cc2ccc(C(=O)N3CCC[C@@H](O)C3)cc2)cc1` [8d]: in the series “rat microsomal clearance”, the “Rat CLHEP” value is 52.7 mL/min/kg and the CLint scaled at 1 µM is 214 mL/min/kg. In the series “rat IV PK”, this compound returned a Vd of 0.22 L/kg and a clearance of 6.2 mL/min/kg.

As to `COc1ccc(C#Cc2ccc(C(=O)N3CCC[C@@H](CO)C3)cc2)cc1` [compound 3], the “selectivity vs. mGlu2” value at mGlu3 [2] is on record as > 15 fold.

One may read the IC50 as the concentration that inhibits the measured activity by half. As usually defined, the Kp is the ratio of the level in a tissue or fluid to that in plasma or blood. The AUC(0-t) is exposure summed from dosing to a finite time, without extrapolation to infinity. A low value points to low exposure. In the case of `COc1ccc(C#Cc2ccc(C(=O)N3CCC[C@@H](O)C3)c(F)c2)cc1` [compound 9], on mGlu3 [1], the “mGlu3 NAM activity (in words)” value was “sub-micromolar”. The IC50 on mGlu1, against mGlu4, at mGlu5, against mGlu6, against mGlu7 and on mGlu8 was > 30 µM throughout. For the same compound, on mGlu3 [3], the “mode of antagonism with respect to glutamate” value was “non-competitive antagonism; also recorded: non-competitive decrease in the EC80”. The probe dependence entry at mGlu3 [4] is “no differences; also recorded: equipotent and efficacious”. The “Rat CLHEP” value in “rat microsomal clearance” was 54.1 mL/min/kg. For the same compound, the CLint scaled at 1 µM in the series “rat microsomal clearance” came to 239 mL/min/kg. Further, in “rat microsomal clearance” (words), the “stability in rat microsomes” value is recorded as “unstable”. In addition, the “Human CLHEP” value in series [5] (predicted hepatic clearance in vitro, human) is on record as 18.9 mL/min/kg. In [5] (words), the “stability in human microsomes” value is listed as “unstable”. For the same compound, at DAT, the “functional activity at DAT” value was “no functional activity”. On 5-HT2B, the “functional activity at 5-HT2B” value is recorded as “no functional activity”. The compound also gave a BrainAUC in series [6] of 3.37 µM. Besides, the plasmaAUC in series [6] was 3.71 µM. Moreover, the “Brain AUC0-6” value in the series “in vivo rat PK” (IP, 0-6 h) is 9.6 µM·h. Also, the Kp in “in vivo rat PK” (brain and plasma, ip) stood at 0.3. In “in vivo rat PK” (plasma, ip), this compound returned an AUC(0-t) of 33.1 µM·h. This compound also had a Vd in the series “rat IV PK” of 0.21 L/kg. Besides, the clearance in the series “rat IV PK” turned out to be 5.2 mL/min/kg. The major metabolite result in series [7] was “P450-mediated O-demethylation”.

`COc1ccc(C#Cc2ccc(C(=O)N3CCC[C@@H](O)C3)cc2F)cc1` [compound 10]: at mGlu3 [1], the “mGlu3 NAM activity (in words)” value is on record as “sub-micromolar”.

Regarding `[2H]C([2H])([2H])Oc1ccc(C#Cc2ccc(C(=O)N3CCC[C@@H](O)C3)cc2)cc1` [compound 11], in “rat microsomal clearance”, the “Rat CLHEP” value is given as 40.7 mL/min/kg and the CLint scaled at 1 µM is 97.3 mL/min/kg. Also, in “rat IV PK”, the Vd is 0.21 L/kg and the clearance is 3.3 mL/min/kg.

For the compound `[2H]C([2H])([2H])Oc1ccc(C#Cc2ccc(C(=O)N3CCC[C@@H](O)C3)c(F)c2)cc1` [compound 12], the “Rat CLHEP” value in “rat microsomal clearance” is 35.9 mL/min/kg. In the series “rat IV PK”, the Vd was 0.18 L/kg and the clearance is 2.9 mL/min/kg.
